Data reported in ChEMBL document CHEMBL4689842, “EUbOPEN Chemogenomics Library wave 1” (2021).

Test system: U2OS
Assay: Multiplex assay against U2OS
Format: toxicity, cell-based
Conditions: human
How it was run: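 Cells were classed with CellPathfinder machine-learning gating, first as Hoechst high-intensity objects or normal cells, then (normal cells) as healthy, pyknosed or fragmented nuclei, and finally (pyknosed cells) as mitotic or apoptotic. Staining of live cells at seeding used Hoechst33342, BioTracker Green Microtubule Cytoskeleton Dye, MitoTracker Red and Annexin V Alexa Fluor 680, with imaging on a CQ1 microscope at 37°C and 5% CO2 after compound addition. Tubulin, mitochondrial-mass and membrane-permeability phenotypes are per cents of healthy-nucleus cells.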

[1] = 12 h, 1 µM, compound concentration 1 uM, replicate 1
[2] = 12 h, 1 µM, compound concentration 1 uM, replicate 2
[3] = 12 h, 10 µM, compound concentration 10 uM, replicate 1
[4] = 12 h, 10 µM, compound concentration 10 uM, replicate 2
[5] = 24 h, 1 µM, compound concentration 1 uM, replicate 1
[6] = 24 h, 1 µM, compound concentration 1 uM, replicate 2
[7] = 24 h, 10 µM, compound concentration 10 uM, replicate 1
[8] = 24 h, 10 µM, compound concentration 10 uM, replicate 2
[9] = 48 h, 1 µM, compound concentration 1 uM, replicate 1
[10] = 48 h, 1 µM, compound concentration 1 uM, replicate 2
[11] = 48 h, 10 µM, compound concentration 10 uM, replicate 1
[12] = 48 h, 10 µM, compound concentration 10 uM, replicate 2

## CCn1c(=O)c(-c2ccc(-c3cncs3)cc2Cl)cc2cnc(Nc3ccc(N4CCN(C)CC4)cc3)nc21
[1]
  Population Apoptotic (%): 57%
  Population Fragmented Nuclei (%): 11%
  Population Healthy Nuclei (%): 77%
  Population Hoechst High Intensity Objects (%): 7%
  Population Membrane Permeable-Phenotype (%): 11%
  Population Mitochondria Different-Phenotype (%): 11%
  Population Mitotic Cells (%): 42%
  Population Normal (%): 92%
  Population Pyknosed Nuclei (%): 11%
  Population Tubulin-Different-Phenotype (%): 7%
  Total Cell Count: 162
[2]
  Population Apoptotic (%): 75%
  Population Fragmented Nuclei (%): 9%
  Population Healthy Nuclei (%): 78%
  Population Membrane Permeable-Phenotype (%): 3%
  Population Mitochondria Different-Phenotype (%): 17%
  Population Mitotic Cells (%): 25%
  Population Tubulin-Different-Phenotype (%): 19%
  Total Cell Count: 76
[3]
  Population Apoptotic (%): 84%
  Population Fragmented Nuclei (%): 40%
  Population Healthy Nuclei (%): 5%
  Population Hoechst High Intensity Objects (%): 77%
  Population Membrane Permeable-Phenotype (%): 38%
  Population Mitochondria Different-Phenotype (%): 53%
  Population Mitotic Cells (%): 15%
  Population Normal (%): 22%
  Population Pyknosed Nuclei (%): 54%
  Population Tubulin-Different-Phenotype (%): 84%
  Total Cell Count: 177
[4]
  Population Apoptotic (%): 11%
  Population Fragmented Nuclei (%): 8%
  Population Healthy Nuclei (%): 79%
  Population Hoechst High Intensity Objects (%): 4%
  Population Membrane Permeable-Phenotype (%): 5%
  Population Mitochondria Different-Phenotype (%): 29%
  Population Mitotic Cells (%): 88%
  Population Normal (%): 96%
  Population Pyknosed Nuclei (%): 12%
  Population Tubulin-Different-Phenotype (%): 15%
  Total Cell Count: 77
[5]
  Population Apoptotic (%): 38%
  Population Fragmented Nuclei (%): 10%
  Population Healthy Nuclei (%): 78%
  Population Hoechst High Intensity Objects (%): 4%
  Population Membrane Permeable-Phenotype (%): 6%
  Population Mitochondria Different-Phenotype (%): 6%
  Population Mitotic Cells (%): 61%
  Population Normal (%): 95%
  Population Pyknosed Nuclei (%): 10%
  Population Tubulin-Different-Phenotype (%): 7%
  Total Cell Count: 161
[6]
  Population Apoptotic (%): 46%
  Population Fragmented Nuclei (%): 15%
  Population Healthy Nuclei (%): 68%
  Population Membrane Permeable-Phenotype (%): 1%
  Population Mitochondria Different-Phenotype (%): 5%
  Population Mitotic Cells (%): 53%
  Population Pyknosed Nuclei (%): 16%
  Population Tubulin-Different-Phenotype (%): 20%
  Total Cell Count: 74
[7]
  Population Apoptotic (%): 97%
  Population Fragmented Nuclei (%): 30%
  Population Healthy Nuclei (%): 0%
  Population Hoechst High Intensity Objects (%): 78%
  Population Membrane Permeable-Phenotype (%): 100%
  Population Mitochondria Different-Phenotype (%): 100%
  Population Mitotic Cells (%): 2%
  Population Normal (%): 21%
  Population Pyknosed Nuclei (%): 69%
  Population Tubulin-Different-Phenotype (%): 100%
  Total Cell Count: 212
[8]
  Population Apoptotic (%): 27%
  Population Fragmented Nuclei (%): 14%
  Population Healthy Nuclei (%): 71%
  Population Hoechst High Intensity Objects (%): 3%
  Population Membrane Permeable-Phenotype (%): 7%
  Population Mitochondria Different-Phenotype (%): 23%
  Population Mitotic Cells (%): 72%
  Population Normal (%): 96%
  Population Pyknosed Nuclei (%): 14%
  Population Tubulin-Different-Phenotype (%): 8%
  Total Cell Count: 83
[9]
  Population Apoptotic (%): 60%
  Population Fragmented Nuclei (%): 6%
  Population Healthy Nuclei (%): 85%
  Population Hoechst High Intensity Objects (%): 3%
  Population Membrane Permeable-Phenotype (%): 3%
  Population Mitochondria Different-Phenotype (%): 9%
  Population Mitotic Cells (%): 40%
  Population Normal (%): 96%
  Population Pyknosed Nuclei (%): 8%
  Population Tubulin-Different-Phenotype (%): 9%
  Total Cell Count: 186
[10]
  Population Apoptotic (%): 50%
  Population Fragmented Nuclei (%): 8%
  Population Healthy Nuclei (%): 79%
  Population Hoechst High Intensity Objects (%): 8%
  Population Membrane Permeable-Phenotype (%): 7%
  Population Mitochondria Different-Phenotype (%): 20%
  Population Mitotic Cells (%): 50%
  Population Normal (%): 92%
  Population Pyknosed Nuclei (%): 12%
  Population Tubulin-Different-Phenotype (%): 23%
  Total Cell Count: 105
[11]
  Population Apoptotic (%): 93%
  Population Fragmented Nuclei (%): 31%
  Population Healthy Nuclei (%): 0%
  Population Hoechst High Intensity Objects (%): 80%
  Population Membrane Permeable-Phenotype (%): 25%
  Population Mitochondria Different-Phenotype (%): 25%
  Population Mitotic Cells (%): 6%
  Population Normal (%): 19%
  Population Pyknosed Nuclei (%): 67%
  Population Tubulin-Different-Phenotype (%): 50%
  Total Cell Count: 321
[12]
  Population Apoptotic (%): 57%
  Population Fragmented Nuclei (%): 16%
  Population Healthy Nuclei (%): 70%
  Population Hoechst High Intensity Objects (%): 3%
  Population Membrane Permeable-Phenotype (%): 16%
  Population Mitochondria Different-Phenotype (%): 24%
  Population Mitotic Cells (%): 42%
  Population Normal (%): 96%
  Population Pyknosed Nuclei (%): 13%
  Population Tubulin-Different-Phenotype (%): 18%
  Total Cell Count: 125
